The target in assay [1] is T1, C-type lectin domain family 4 member E (Homo sapiens) (UniProt Q9ULY5).
T1 sequence (whole entry): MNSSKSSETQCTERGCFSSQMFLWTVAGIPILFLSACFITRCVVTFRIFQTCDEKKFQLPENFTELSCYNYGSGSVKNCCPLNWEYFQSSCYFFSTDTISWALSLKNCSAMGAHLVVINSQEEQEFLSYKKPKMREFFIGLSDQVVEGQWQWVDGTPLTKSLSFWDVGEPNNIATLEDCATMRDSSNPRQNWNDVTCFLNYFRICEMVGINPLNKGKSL
The assay is described as follows: Agonist activity at human Mincle receptor expressed in HEK cells cotransfected with NF-kappaB SEAP reporter gene assessed as increase in production of SEAP measured after 18 to 24 hrs by SEAP reporter gene-based spectrophotometric method. The class given is cell-based. In a few lines:
(§1)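 Compounds serially diluted in EtOH; 10x final concentration coated on well bottoms and solvent evaporated >1 h. HEK-Blue hMincle cells with NF-κB-driven SEAP reporter, grown in DMEM/10% FBS with blasticidin, puromycin and CLR selection, added at 3 × 10^5 cells/well. 18–24 h at 37 °C. HEK-Blue Detection, OD 620–655 nm, fold change over vehicle; n=3. HEK null cells as counter-screen.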
(In general: In a reporter assay the amount or activity of a reporter protein is the signal.)

In a further assay the test system is PBMC. Briefly: Induction of IL-6 production in human PBMC measured after 18 to 24 hrs at 0.01 to 100 uM by ELISA. It counts as functional, cell-based. Put shortly:
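Freshly Ficoll-isolated PBMCs from healthy adult donors, in RPMI with 5% autologous plasma and counted as viable cells by trypan blue, added to wells with compounds serially diluted in ethanol and dried on. Incubation 18–24 h at 37 °C/5% CO2. Supernatant IL-6 measured by ELISA, read at 450 nm; n=3 independent donors, mean ± SEM.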
For orientation: An ELISA detects its analyte on a solid surface through an enzyme-linked reagent.

For assay [2], the target named is T1, C-type lectin domain family 4 member E (Homo sapiens). The assay is described as follows: Agonist activity at human Mincle receptor expressed in HEK cells cotransfected with NF-kappaB SEAP reporter gene assessed as increase in production of SEAP at 20 uM measured after 18 to 24 hrs by SEAP reporter gene-based spectrophotometric method. The class given is cell-based. In a few lines: as §1

The structures appear in SMILES notation. Activity calls are given as the source filed them. The calls are words filed in the database; no cut-off is given here.

`O=C(OC[C@H]1O[C@H](O[C@H]2O[C@H](COC(=O)c3ccccc3C(F)(F)F)[C@@H](O)[C@H](O)[C@H]2O)[C@H](O)[C@@H](O)[C@@H]1O)c1ccccc1C(F)(F)F`: in assay [1], the Activity result was “Dose-dependent effect”. For the same compound, in the assay on PBMC, the outcome was Active.
Regarding `O=C(OC[C@H]1O[C@H](O[C@H]2O[C@H](COC(=O)c3cc([N+](=O)[O-])cc([N+](=O)[O-])c3)[C@@H](O)[C@H](O)[C@H]2O)[C@H](O)[C@@H](O)[C@@H]1O)c1cc([N+](=O)[O-])cc([N+](=O)[O-])c1`, the outcome in the assay with PBMC was Active.
Still for that read-out and setting: in the case of `COc1ccc(C(=O)OC[C@H]2O[C@H](O[C@H]3O[C@H](COC(=O)c4ccc(OC)cc4C(F)(F)F)[C@@H](O)[C@H](O)[C@H]3O)[C@H](O)[C@@H](O)[C@@H]2O)c(C(F)(F)F)c1` it was “inactive”.
Take `CCCCCCCCCCCCCCCCCCCCCC(=O)OC[C@H]1O[C@H](O[C@H]2O[C@H](COC(=O)CCCCCCCCCCCCCCCCCCCCC)[C@@H](O)[C@H](O)[C@H]2O)[C@H](O)[C@@H](O)[C@@H]1O`: in assay [1], the Activity result was “Dose-dependent effect”.
In the case of `O=C(OC[C@H]1O[C@H](O[C@H]2O[C@H](COC(=O)c3c(C(F)(F)F)cccc3C(F)(F)F)[C@@H](O)[C@H](O)[C@H]2O)[C@H](O)[C@@H](O)[C@@H]1O)c1c(C(F)(F)F)cccc1C(F)(F)F`, the Activity entry in assay [1] was “Dose-dependent effect”. Moreover, the outcome with PBMC was Active.
`O=C(Cc1ccccc1C(F)(F)F)OC[C@H]1O[C@H](O[C@H]2O[C@H](COC(=O)Cc3ccccc3C(F)(F)F)[C@@H](O)[C@H](O)[C@H]2O)[C@H](O)[C@@H](O)[C@@H]1O`: in assay [2], the outcome was Active. Further, in the assay on PBMC, the result was inactive.
Take `O=C(OC[C@H]1O[C@H](O[C@H]2O[C@H](COC(=O)c3cc(C(F)(F)F)ccc3O)[C@@H](O)[C@H](O)[C@H]2O)[C@H](O)[C@@H](O)[C@@H]1O)c1cc(C(F)(F)F)ccc1O`: the outcome in the assay with PBMC was inactive.
Still for that read-out and setting: in the case of `Cc1ccc(C(=O)OC[C@H]2O[C@H](O[C@H]3O[C@H](COC(=O)c4ccc(C)cc4C(F)(F)F)[C@@H](O)[C@H](O)[C@H]3O)[C@H](O)[C@@H](O)[C@@H]2O)c(C(F)(F)F)c1` it was “inactive”.
`COc1ccc(C(F)(F)F)cc1C(=O)OC[C@H]1O[C@H](O[C@H]2O[C@H](COC(=O)c3cc(C(F)(F)F)ccc3OC)[C@@H](O)[C@H](O)[C@H]2O)[C@H](O)[C@@H](O)[C@@H]1O`: the Activity result in assay [1] is “Dose-dependent effect”. The result in the assay on PBMC was inactive.
For the compound `O=C(OC[C@H]1O[C@H](O[C@H]2O[C@H](COC(=O)c3cccc(C(F)(F)F)c3O)[C@@H](O)[C@H](O)[C@H]2O)[C@H](O)[C@@H](O)[C@@H]1O)c1cccc(C(F)(F)F)c1O`, the outcome in the assay with PBMC was inactive.

Source of the values: ChEMBL document CHEMBL4622927, “6,6'-Aryl trehalose analogs as potential Mincle ligands” (Bioorg Med Chem, 2020).
